Results taken from ChEMBL document CHEMBL2062391, “Antiausterity agents from Uvaria dac and their preferential cytotoxic activity against human pancreatic cancer cell lines in a nutrient-deprived condition” (J Nat Prod, 2012).
The source made the active and inactive calls. No cut-off for these calls is given here.

Legend:
MIA PaCa-2 [1] = test: Cytotoxicity against human MIAPaCa2 cells grown in nutrient-rich medium after 24 hrs by WST8 assay; format: cell-based; details: mia paca-2, 24 h
Outline: (§1)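 Cells seeded at 2 × 10^4/well and grown 24 h in fresh DMEM or RPMI-1640 at 37 °C, 5% CO2. After a PBS wash, the medium was replaced with serially diluted samples in DMEM (nutrient-rich) or NDM. After 24 h, DMEM with 10% WST-8 solution was added. A450 was read after 3 h. Viability (%) was taken from the mean of three wells, blank-corrected against the control. PC50 is 50% kill in NDM without toxicity in DMEM.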

PSN1 [2] = test: Cytotoxicity against human PSN1 cells grown in nutrient-deprived medium after 24 hrs by WST8 assay; format: functional; outline: as §1
MIA PaCa-2 [3] = test: Cytotoxicity against human MIAPaCa2 cells grown in nutrient-deprived medium after 24 hrs by WST8 assay; format: functional; outline: as §1
PANC-1 [4] = test: Cytotoxicity against human PANC1 cells grown in nutrient-rich medium after 24 hrs by WST8 assay; format: cell-based; details: panc-1, 24 h; outline: as §1
[5] = (§2) Cytotoxicity against human KLM1 cells grown in nutrient-deprived medium after 24 hrs by WST8 assay; format: functional; outline: as §1
[6] = Cytotoxicity against human KLM1 cells grown in nutrient-rich medium after 24 hrs by WST8 assay; format: cell-based; details: klm1, 24 h; outline: as §1
PANC-1 [7] = test: Cytotoxicity against human PANC1 cells grown in nutrient-deprived medium after 24 hrs by WST8 assay; format: functional; outline: as §1
PSN1 [8] = test: Cytotoxicity against human PSN1 cells grown in nutrient-rich medium after 24 hrs by WST8 assay; format: cell-based; details: psn1, 24 h; outline: as §1
KLM1 = test: as §2; format: functional; outline: as §1
PANC-1 [9] = test: Induction of morphological changes in human PANC1 cells assessed as rounding of cells at 25 uM after 24 hrs by inverted-phase contrast microscopic analysis; format: functional, cell-based
Outline: (§3)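 Cells (1 × 10^6) were seeded in 60 mm dishes and attached over 24 h in a humidified CO2 incubator. They were washed twice with PBS and treated at 25 μM in DMEM or NDM, alongside controls. After 24 h, cells were viewed by phase-contrast on an inverted microscope with a 40× objective and photographed.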

PANC-1 [10] = test: Induction of morphological changes in human PANC1 cells assessed as loss of cellular content at 25 uM after 24 hrs by inverted-phase contrast microscopic analysis; format: functional, cell-based; outline: as §3
PANC-1 [11] = test: Induction of morphological changes in human PANC1 cells assessed as plasma membrane rupture at 25 uM after 24 hrs by inverted-phase contrast microscopic analysis; format: functional, cell-based; outline: as §3

Row | SMILES | Activity (MIA PaCa-2 [1]) | PC50 (PSN1 [2]) [µM] | PC50 (MIA PaCa-2 [3]) [µM] | Activity (PANC-1 [4]) | PC50 [5] [µM] | Activity [6] | PC50 (PANC-1 [7]) [µM] | Activity (PSN1 [8]) | Activity (PSN1 [2]) | Activity (MIA PaCa-2 [3]) | Activity (KLM1) | Activity (PANC-1 [7]) | Activity (PANC-1 [9]) | Activity (PANC-1 [10]) | Activity (PANC-1 [11])
1 | Nc1ccn([C@@H]2O[C@H](CO)[C@@H](O)C2(F)F)c(=O)n1 [GEMCITABINE] | Non-toxic | >200 | >200 | Non-toxic | >200 | Non-toxic | >200 | Non-toxic | – | – | – | – | – | – | –
2 | COc1ccccc1COC(=O)c1ccccc1 | Non-toxic | 185 | 131 | Non-toxic | >200 | Non-toxic | 137 | Non-toxic | – | – | – | – | – | – | –
3 | C/C(=C\COC(=O)/C=C/c1ccccc1)COC(=O)c1ccccc1 [UVARIDACANE B] | Non-toxic | 143 | 57.8 | Non-toxic | >200 | Non-toxic | 134 | Non-toxic | – | – | – | – | – | – | –
4 | CO[C@@H]1C=C(COC(=O)c2ccccc2)[C@H](OC(C)=O)[C@H](OC(=O)c2ccccc2)[C@@H]1O [UVARIDACOL B] | Non-toxic | 158 | 147 | Non-toxic | >200 | Non-toxic | 69.8 | Non-toxic | – | – | – | – | – | – | –
5 | O=C(OCC1=C[C@H](O)[C@H](O)[C@@H](OC(=O)c2ccccc2)[C@@H]1O)c1ccccc1 [UVARIDACOL C] | Non-toxic | 152 | 115 | Non-toxic | – | Non-toxic | 72.9 | Non-toxic | – | – | – | – | – | – | –
6 | COc1cc(C[C@H]2C(=O)OC[C@@H]2Cc2ccc(OC)c(OC)c2)ccc1O [ARCTIGENIN] | Non-toxic | 1.9 | 0.67 | Non-toxic | 1.5 | Non-toxic | 1.7 | Non-toxic | – | – | – | – | – | – | –
7 | CC(=O)O[C@H]1C(COC(=O)c2ccccc2)=C[C@@H](O)[C@@H](O)[C@H]1OC(=O)c1ccccc1 [UVARIDACOL A] | Non-toxic | 173 | 192 | Non-toxic | 83 | Non-toxic | 102 | Non-toxic | – | – | – | – | – | – | –
8 | O=C(OC[C@@]1(O)C(=O)C=C[C@H]2[C@@H]1[C@H]1C=C[C@@H]2C(=O)[C@]1(O)COC(=O)c1ccccc1)c1ccccc1 | Non-toxic | 32.6 | 17.5 | Non-toxic | 32.7 | Non-toxic | 14.5 | Non-toxic | Dose-dependent effect | Dose-dependent effect | Dose-dependent effect | Dose-dependent effect | Active | Active | Active
9 | C/C(=C\COC(=O)c1ccccc1)COC(=O)c1ccccc1 [UVARIDACANE A] | Non-toxic | 96.5 | 56.3 | Non-toxic | 122 | Non-toxic | 72.3 | Non-toxic | – | – | – | – | – | – | –
10 | CC(=O)O[C@@H]1C(COC(=O)c2ccccc2)=C[C@H]2O[C@H]2[C@H]1OC(=O)c1ccccc1 [UVARIDAPOXIDE A] | Non-toxic | 80.1 | 100 | Non-toxic | 159 | Non-toxic | 112 | Non-toxic | – | – | – | – | – | – | –
